Data taken from ChEMBL document CHEMBL1141540, “Design, synthesis, and evaluation of 1-(N-benzylamino)-2-phenyl-3-(1H-1,2,4-triazol-1-yl)propan-2-ols as antifungal agents” (2008).
In brackets after ≈: the same amount, converted by molar mass.

Legend:
Candida albicans = assay: Antifungal activity against Candida albicans CA98001; type: functional
How it was run: (§1)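 Growth-inhibition screen against the named strain, following a previously published protocol. The read-out is MIC80, reported in ng mL⁻¹. Fluconazole and itraconazole served as positive controls.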

Aspergillus fumigatus = assay: Antifungal activity against Aspergillus fumigatus AF98003; type: functional; how it was run: as §1

Compound | MIC80 (Candida albicans) | MIC80 (Aspergillus fumigatus)
N#Cc1ccc(CNCC(O)(Cn2cncn2)c2ccc(Cl)cc2Cl)cc1 (stereo not drawn) | 0.0028 µg/mL (≈ 0.00696 µM) | 4.02 µg/mL (≈ 9.99 µM)
OC(CNCc1ccc(C(F)(F)F)cc1)(Cn1cncn1)c1ccc(Cl)cc1Cl (stereo not drawn) | 0.024 µg/mL (≈ 0.0539 µM) | 24 µg/mL (≈ 54 µM)
CN(Cc1ccc([N+](=O)[O-])cc1)CC(O)(Cn1cncn1)c1ccc(Cl)cc1Cl (stereo not drawn) | 0.0006 µg/mL (≈ 0.00138 µM) | 1.96 µg/mL (≈ 4.49 µM)
CN(Cc1ccc(C#N)cc1)CC(O)(Cn1cncn1)c1ccc(Cl)cc1Cl (stereo not drawn) | 0.00037 µg/mL (≈ 0.000889 µM) | 2.41 µg/mL (≈ 5.79 µM)
CN(Cc1ccc(C(F)(F)F)cc1)CC(O)(Cn1cncn1)c1ccc(Cl)cc1Cl (stereo not drawn) | 0.03 µg/mL (≈ 0.0653 µM) | 21.1 µg/mL (≈ 46 µM)
O=[N+]([O-])c1ccc(CNCC(O)(Cn2cncn2)c2ccc(Cl)cc2Cl)cc1 (stereo not drawn) | 0.006 µg/mL (≈ 0.0142 µM) | 27 µg/mL (≈ 64 µM)
Nc1ccc(CNCC(O)(Cn2cncn2)c2ccc(Cl)cc2Cl)cc1 (stereo not drawn) | 18.8 µg/mL (≈ 48 µM) | 3.06 µg/mL (≈ 7.8 µM)
CN(Cc1ccc(N)cc1)CC(O)(Cn1cncn1)c1ccc(Cl)cc1Cl (stereo not drawn) | 0.029 µg/mL (≈ 0.0714 µM) | 2.32 µg/mL (≈ 5.71 µM)
OC(Cn1cncn1)(Cn1cncn1)c1ccc(F)cc1F [FLUCONAZOLE] | 0.19 µg/mL (≈ 0.62 µM) | –
CCC(C)n1ncn(-c2ccc(N3CCN(c4ccc(OC[C@H]5CO[C@](Cn6cncn6)(c6ccc(Cl)cc6Cl)O5)cc4)CC3)cc2)c1=O (stereo partly drawn) [ITRACONAZOLE] | – | 0.42 µg/mL (≈ 0.595 µM)
